The subject of test [1] is K562. Nature of the test: Cell cycle arrest in human K562 cells assessed as accumulation at G0/G1 phase at 4 uM after 24 hrs using propidium iodide staining by flow cytometry (reference value: 30.1%). The class given is functional.
Another test has as its system HL-60. The test can be described thus: Cytotoxicity against human HL60 cells after 72 hrs. The class given is functional, cell-based. The following applies: HL-60, 72 h. The gist of the method:
(§1)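 KB, HT29, A549 and HL60 lines were sourced from ATCC, with Taxotere as the reference compound. IC50 is the concentration that reduced cell growth by 50%, reported as the mean of duplicate experiments.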

Test [2] relates to K562. The test can be described thus: Cell cycle arrest in human K562 cells assessed as accumulation at G2/M phase at 4 uM after 24 hrs using propidium iodide staining by flow cytometry (reference value: 12.1%). Format: functional. Background: In flow cytometry, cells or beads pass a laser one at a time.
A further test has as its system A549. The test can be described thus: Cytotoxicity against human A549 cells after 72 hrs. The class given is functional, cell-based. The following applies: A549, 72 h. A digest of the protocol: as §1
In test [3] the test system is K562. Nature of the test: Cell cycle arrest in human K562 cells assessed as accumulation at S phase at 4 uM after 24 hrs using propidium iodide staining by flow cytometry (reference value: 56.7%). The class given is functional.
The subject of the next test is KB. Nature of the test: Cytotoxicity against human KB cells after 72 hrs. The class given is functional, cell-based. A digest of the protocol: as §1
The subject of a further test is HT-29. The test can be described thus: Cytotoxicity against human HT-29 cells after 72 hrs. Format: functional, cell-based. The following applies: HT-29, 72 h. The gist of the method:
as §1

Usually IC50 stands for the midpoint of a concentration-inhibition curve. A lower IC50 goes with higher potency.

As to `C=C1C(=O)[C@]23CC[C@@H](C(=C)C)[C@]4(C)CCC(=O)O[C@@]42C[C@H]1C[C@@H]3OC(C)=O` [CROTOBARIN], the Activity came to 12.3% in the test with K562 [1], 56.5% in the test on K562 [2] and 25.7% in the test with K562 [3]. Moreover, the IC50 was 560 nM in the test on HL-60, 790 nM in the test on A549, 2500 nM with KB and 2100 nM in the test with HT-29.

In the case of `C=C1C(=O)[C@@]23CC[C@@H]1C[C@@]21OC(=O)CC[C@@]1(C)[C@H](C(=C)C)CC3` [CROTOGOUDIN], the Activity is listed as 22.2% in the test on K562 [1], 33.6% in the test on K562 [2] and 31.8% with K562 [3]. The IC50 in the test with HL-60 was determined as 490 nM; in the test on A549, 540 nM; in the test on KB it was 1500 nM; in the test with HT-29, 1900 nM.

`CC(=O)O[C@@]12CO[C@@H]1C[C@H](O)[C@@]1(C)C(=O)[C@H](O)C3=C(C)[C@@H](OC(=O)[C@H](O)[C@@H](NC(=O)OC(C)(C)C)c4ccccc4)C[C@@](O)([C@@H](OC(=O)c4ccccc4)[C@H]21)C3(C)C` [DOCETAXEL]: the IC50 in the test with HL-60 was 520 nM; in the test with A549 it was 370 nM; in the test on KB it was 290 nM; in the test on HT-29, 920 nM.
